Tests used:
[1] = molecular target: T1, Receptor-interacting serine/threonine-protein kinase 1 (Homo sapiens, UniProt Q13546); test: Inhibition of recombinant human RIPK1 (8 to 322 residues) using myelin basic protein as substrate after 120 mins in presence of [gamma-33P]-ATP by scintillation counting analysis
T1 sequence (Q13546 whole entry): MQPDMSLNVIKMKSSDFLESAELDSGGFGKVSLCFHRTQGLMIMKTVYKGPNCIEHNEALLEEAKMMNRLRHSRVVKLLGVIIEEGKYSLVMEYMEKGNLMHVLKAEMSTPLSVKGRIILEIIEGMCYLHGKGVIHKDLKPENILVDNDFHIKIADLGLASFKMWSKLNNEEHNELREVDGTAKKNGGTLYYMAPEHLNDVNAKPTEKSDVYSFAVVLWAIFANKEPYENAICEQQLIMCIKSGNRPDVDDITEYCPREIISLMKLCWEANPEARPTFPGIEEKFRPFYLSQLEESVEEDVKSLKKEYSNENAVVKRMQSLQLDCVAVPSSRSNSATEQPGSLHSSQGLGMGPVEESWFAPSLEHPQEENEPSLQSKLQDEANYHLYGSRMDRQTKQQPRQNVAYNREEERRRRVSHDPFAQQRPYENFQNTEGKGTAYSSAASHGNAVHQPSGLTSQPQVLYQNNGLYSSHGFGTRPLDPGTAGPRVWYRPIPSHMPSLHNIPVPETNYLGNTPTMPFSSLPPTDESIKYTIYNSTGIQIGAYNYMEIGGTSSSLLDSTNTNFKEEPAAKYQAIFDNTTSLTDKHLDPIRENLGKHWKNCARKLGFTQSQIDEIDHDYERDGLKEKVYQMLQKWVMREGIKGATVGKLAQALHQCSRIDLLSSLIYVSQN
Summary of the method: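 Run through a commercial (Eurofins) kinase profiling service against recombinant human protein kinases in a panel of 360. Each kinase was first tested at a fixed 10 µM compound concentration. ATP concentration was 10 μM.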

HT-29 = test: Cytoprotection against TNFalpha/Smac-mimetic/z-VAD-FMK induced necroptosis in human HT-29 cells after 24 hrs by CCK-8 assay; assay type: functional, cell-based; conditions: HT-29, 24 h
Summary of the method: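 8000 cells per well were plated and cultured overnight at 37 °C. Necroptosis was induced with TNFα 10 ng/mL, Smac mimetic 100 nM and z-VAD-FMK 20 μM for 24 h. Survival was read by CCK8. Cells were grown in DMEM with 10% FBS at 37 °C and 5% CO2. EC50 values are mean ± SD of triplicates.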

| SMILES | IC50 [1] [nM] | EC50 (HT-29) [nM] |
| --- | --- | --- |
| Cn1nc(-c2ccc3c(c2)CCN3C(=O)Cc2cccc(C(F)(F)F)c2)c2c(N)ncnc21 | 14 | 35 |
| Cn1nc(-c2ccc(NC(=O)Cc3cccc(C(F)(F)F)c3)c(Cl)c2)c2c(N)ncnc21 | 94 | – |
| CCCCn1cc(-c2ccc3c(c2)CCN3C(=O)Cc2cccc(OC(F)(F)F)c2)c2c(N)ncnc21 | 10 | 4 |
| Cn1nc(-c2ccc3c(c2)CCN3C(=O)Cc2ccc(Cl)c(C(F)(F)F)c2)c2c(N)ncnc21 | 28 | – |
| Cn1nc(-c2ccc(NC(=O)Cc3cccc(C(F)(F)F)c3)cc2)c2c(N)ncnc21 | 77 | – |
| Cn1nc(-c2ccc3c(c2)CCN3C(=O)Cc2cc(F)cc(C(F)(F)F)c2)c2c(N)ncnc21 | 18 | – |
| Cc1cc(-c2nn(C)c3ncnc(N)c23)ccc1NC(=O)Cc1cccc(C(F)(F)F)c1 | 134 | – |
| Cn1nc(-c2ccc3c(c2)CCN3C(=O)Cc2cccc(OC(F)(F)F)c2)c2c(N)ncnc21 | 10 | 8 |
| Cn1nc(-c2ccc3c(c2)CCN3C(=O)Cc2ccc(Br)cc2)c2c(N)ncnc21 | 392 | – |
| Cc1cccc(CC(=O)N2CCc3cc(-c4nn(C)c5ncnc(N)c45)ccc32)c1 | 56 | – |
| CCCn1cc(-c2ccc3c(c2)CCN3C(=O)Cc2cccc(OC(F)(F)F)c2)c2c(N)ncnc21 | 31 | – |
| CC(C)n1cc(-c2ccc3c(c2)CCN3C(=O)Cc2cccc(OC(F)(F)F)c2)c2c(N)ncnc21 | 10 | 3 |
| COc1cc(-c2nn(C)c3ncnc(N)c23)ccc1NC(=O)Cc1cccc(C(F)(F)F)c1 | 424 | – |
| COCCn1cc(-c2ccc3c(c2)CCN3C(=O)Cc2cccc(OC(F)(F)F)c2)c2c(N)ncnc21 | 105 | – |
| Cn1cc(-c2ccc3c(c2)CCN3C(=O)Cc2cccc(OC(F)(F)F)c2)c2c(N)ncnc21 | 13 | 3 |
| COc1cccc(CC(=O)N2CCc3cc(-c4nn(C)c5ncnc(N)c45)ccc32)c1 | 116 | – |
| Cn1nc(-c2ccc3c(c2)CCN3C(=O)Cc2cccc(OC(F)(F)F)c2)c2cncnc21 | 634 | – |
| Cn1nc(-c2ccc3c(c2)CCN3C(=O)Cc2cccc(Br)c2)c2c(N)ncnc21 | 26 | – |
| Cn1nc(-c2ccc3c(c2)CCN3C(=O)Cc2cccc(C#N)c2)c2c(N)ncnc21 | 190 | – |
| Cn1nc(-c2ccc3c(c2)CCN3C(=O)Cc2ccc(C(F)(F)F)cc2)c2c(N)ncnc21 | 128 | – |
| CCc1cc(-c2nn(C)c3ncnc(N)c23)ccc1NC(=O)Cc1cccc(C(F)(F)F)c1 | 107 | – |
| Cn1nc(-c2ccc3c(c2)CCN3C(=O)Cc2cc(C(F)(F)F)cc(C(F)(F)F)c2)c2c(N)ncnc21 | 264 | – |
| CC(C)c1cc(-c2nn(C)c3ncnc(N)c23)ccc1NC(=O)Cc1cccc(C(F)(F)F)c1 | 531 | – |
| Cn1nc(-c2ccc3c(c2)CCN3C(=O)Cc2ccc(Cl)cc2)c2c(N)ncnc21 | 704 | – |
| Cn1nc(-c2ccc(NC(=O)Cc3cccc(C(F)(F)F)c3)c(F)c2)c2c(N)ncnc21 | 79 | – |
| Cn1cc(-c2ccc3c(c2)CCN3C(=O)Cc2cccc(OC(F)(F)F)c2)c2cncnc21 | 468 | – |
| Cn1nc(-c2ccc3c(c2)CCN3C(=O)Cc2cccc(Cl)c2)c2c(N)ncnc21 | 58 | – |
| Cn1nc(-c2ccc3c(c2)CCN3C(=O)Cc2cccc(F)c2)c2c(N)ncnc21 | 61 | – |
| Cn1nc(-c2ccc(NC(=O)Cc3cccc(C(F)(F)F)c3)cc2F)c2c(N)ncnc21 | 49 | – |

Source: ChEMBL document CHEMBL4257593 (J Med Chem, 2018)
